Tests used:
[1] = target: Cytochrome P450 3A4 (Homo sapiens, UniProt P08684); assay: Inhibition of CYP3A4 in human liver microsomes at 1 uM measured after 20 mins in presence of NADPH by LC/MS/MS analysis; assay type: ADME
Method in brief: (§1)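 CYP isoforms 1A2, 2D6, 3A4, 2C9 and 2C19 were tested at 1 and 10 µM. Results are % inhibition compared with a no-inhibitor control, run in triplicate.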

[2] = target: T1, Cytochrome P450 1A2 (Homo sapiens, UniProt P05177); assay: Inhibition of CYP1A2 in human liver microsomes at 1 uM measured after 20 mins in presence of NADPH by LC/MS/MS analysis; assay type: ADME; method in brief: as §1
T1 sequence (P05177 whole entry): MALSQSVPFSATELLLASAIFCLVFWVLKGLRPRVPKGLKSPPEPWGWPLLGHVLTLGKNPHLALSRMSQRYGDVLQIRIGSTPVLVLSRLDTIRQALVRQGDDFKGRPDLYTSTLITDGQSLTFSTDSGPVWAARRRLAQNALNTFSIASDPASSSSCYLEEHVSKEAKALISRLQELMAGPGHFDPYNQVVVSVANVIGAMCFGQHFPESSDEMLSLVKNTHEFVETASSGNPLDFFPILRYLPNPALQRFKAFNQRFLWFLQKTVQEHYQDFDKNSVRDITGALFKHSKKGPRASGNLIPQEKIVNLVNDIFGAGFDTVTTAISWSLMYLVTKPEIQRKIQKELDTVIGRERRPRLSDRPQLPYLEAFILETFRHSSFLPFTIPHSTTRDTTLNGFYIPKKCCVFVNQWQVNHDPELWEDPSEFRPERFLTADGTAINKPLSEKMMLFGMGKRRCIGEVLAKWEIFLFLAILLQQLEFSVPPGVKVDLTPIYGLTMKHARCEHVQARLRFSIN

[3] = target: CYP2C9 (Homo sapiens, UniProt P11712); assay: Inhibition of CYP2C9 in human liver microsomes at 10 uM measured after 20 mins in presence of NADPH by LC/MS/MS analysis relative to control; assay type: ADME; method in brief: as §1
[4] = Metabolic stability in human liver microsomes assessed as parent compound remaining at 1 uM after 60 mins in presence of NADPH by LC/MS/MS analysis; assay type: ADME, microsome; conditions: read-out: Stability
Method in brief: (§2)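 Compound at 1.0 µM was incubated with liver microsomes (1.0 mg/mL protein) at 37 °C for 60 min. Samples were analysed by LC/MS/MS as % parent remaining. Run in triplicate.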

[5] = Metabolic stability in Guinea pig liver microsomes assessed as parent compound remaining at 1 uM after 60 mins in presence of NADPH by LC/MS/MS analysis; assay type: ADME, Cavia porcellus, microsome; conditions: read-out: Stability; method in brief: as §2
[6] = Metabolic stability in rat liver microsomes assessed as parent compound remaining at 1 uM after 60 mins in presence of NADPH by LC/MS/MS analysis; assay type: ADME, microsome; conditions: read-out: Stability; method in brief: as §2
[7] = Oral bioavailability in Sprague-Dawley rat at 10 mg/kg; assay type: ADME, organism-based; conditions: in vivo
Method in brief: (§3)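 Male Sprague-Dawley rats were dosed orally as a 0.5% methylcellulose suspension. Cmax, AUC0-24, Tmax, T1/2 and %F were determined. Values are mean ± SD, n = 3.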

[8] = target: Prostaglandin G/H synthase 1 (Homo sapiens, UniProt P23219); assay: Inhibition of COX1 in human U937 cells assessed as decrease in PGE2 release using arachidonic acid as substrate preincubated for 15 mins followed by arachidonic acid addition measured after 5 mins; assay type: cell-based
[9] = target: Cytochrome P450 2C19 (Homo sapiens, UniProt P33261); assay: Inhibition of CYP2C19 in human liver microsomes at 1 uM measured after 40 mins in presence of NADPH by LC/MS/MS analysis; assay type: ADME; method in brief: as §1
[10] = target: T2, Prostaglandin G/H synthase 2 (Homo sapiens, UniProt P35354); assay: Inhibition of recombinant human N-terminal His-tagged COX2 expressed in baculovirus infected Sf21 insect cells assessed as decrease in PGE2 release using arachidonic acid as substrate preincubated for 15 mins followed by arachidonic acid addition measured after 5 mins
T2 sequence (P35354 whole entry): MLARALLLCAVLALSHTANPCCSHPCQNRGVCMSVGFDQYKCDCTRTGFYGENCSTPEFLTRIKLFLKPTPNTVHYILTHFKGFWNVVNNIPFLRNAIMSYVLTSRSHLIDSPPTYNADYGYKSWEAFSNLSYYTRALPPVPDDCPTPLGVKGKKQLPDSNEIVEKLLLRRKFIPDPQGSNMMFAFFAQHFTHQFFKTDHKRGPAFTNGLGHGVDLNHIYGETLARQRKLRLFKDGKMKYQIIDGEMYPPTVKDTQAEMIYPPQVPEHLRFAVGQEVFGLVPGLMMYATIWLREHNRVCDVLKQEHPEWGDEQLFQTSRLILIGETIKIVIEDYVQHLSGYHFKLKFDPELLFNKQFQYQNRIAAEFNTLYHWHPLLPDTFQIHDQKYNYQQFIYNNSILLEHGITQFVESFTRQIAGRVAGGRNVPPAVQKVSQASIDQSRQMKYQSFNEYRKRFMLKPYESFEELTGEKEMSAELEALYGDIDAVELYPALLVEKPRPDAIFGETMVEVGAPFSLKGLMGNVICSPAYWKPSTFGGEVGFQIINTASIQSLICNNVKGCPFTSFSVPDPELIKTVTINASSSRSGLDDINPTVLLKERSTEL

[11] = Half life in Sprague-Dawley rat at 10 mg/kg, po; assay type: ADME, organism-based; conditions: in vivo; method in brief: as §3
[12] = Clearance in Sprague-Dawley rat at 5 mg/kg, iv administered as single bolus dose; assay type: ADME, organism-based; conditions: in vivo
Method in brief: (§4)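 Male Sprague-Dawley rats were dosed i.v. in a vehicle of 20% NMP + 20% ethanol + 60% PEG 200. T1/2, CL and Vz were derived. Values are mean ± SD, n = 3.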

[13] = Protein binding in Guinea pig plasma at 10 uM after 5 to 10 mins by LC-MS/SM analysis; assay type: ADME, cell-free, Cavia porcellus; conditions: read-out: PPB
Method in brief: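 Plasma protein binding was measured by equilibrium dialysis at 10 µM compound.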

[14] = target: Cytochrome P450 2C9 (Homo sapiens, UniProt P11712); assay: Inhibition of CYP2C9 in human liver microsomes at 1 uM measured after 20 mins in presence of NADPH by LC/MS/MS analysis; assay type: ADME; method in brief: as §1
[15] = target: CYP3A4 (Homo sapiens, UniProt P08684); assay: Inhibition of CYP3A4 in human liver microsomes at 10 uM measured after 20 mins in presence of NADPH by LC/MS/MS analysis relative to control; assay type: ADME; method in brief: as §1
[16] = target: T3, Prostaglandin E synthase (Homo sapiens, UniProt O14684); assay: Inhibition of recombinant human mPGES-1 expressed in CHO cells assessed as reduction in PGE2 formation using PGH2 a substrate preincubated for 10 mins followed by substrate addition measured after 1 min; assay type: cell-based
T3 sequence (O14684 whole entry): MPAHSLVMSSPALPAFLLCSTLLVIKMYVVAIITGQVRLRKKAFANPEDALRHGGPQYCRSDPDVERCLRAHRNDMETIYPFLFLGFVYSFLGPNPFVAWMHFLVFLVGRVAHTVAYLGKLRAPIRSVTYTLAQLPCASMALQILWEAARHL
Method in brief: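 mPGES-1 enzyme inhibition. % inhibition values are means of two experiments in duplicate. IC50 values were derived from graphs of at least two experiments in duplicate.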

[17] = Tmax in Sprague-Dawley rat at 10 mg/kg, po; assay type: ADME, organism-based; conditions: in vivo; method in brief: as §3
[18] = Half life in Sprague-Dawley rat at 5 mg/kg, iv administered as single bolus dose; assay type: ADME, organism-based; conditions: in vivo; method in brief: as §4

Chain of Prostaglandin G/H synthase 1 (P23219 whole entry): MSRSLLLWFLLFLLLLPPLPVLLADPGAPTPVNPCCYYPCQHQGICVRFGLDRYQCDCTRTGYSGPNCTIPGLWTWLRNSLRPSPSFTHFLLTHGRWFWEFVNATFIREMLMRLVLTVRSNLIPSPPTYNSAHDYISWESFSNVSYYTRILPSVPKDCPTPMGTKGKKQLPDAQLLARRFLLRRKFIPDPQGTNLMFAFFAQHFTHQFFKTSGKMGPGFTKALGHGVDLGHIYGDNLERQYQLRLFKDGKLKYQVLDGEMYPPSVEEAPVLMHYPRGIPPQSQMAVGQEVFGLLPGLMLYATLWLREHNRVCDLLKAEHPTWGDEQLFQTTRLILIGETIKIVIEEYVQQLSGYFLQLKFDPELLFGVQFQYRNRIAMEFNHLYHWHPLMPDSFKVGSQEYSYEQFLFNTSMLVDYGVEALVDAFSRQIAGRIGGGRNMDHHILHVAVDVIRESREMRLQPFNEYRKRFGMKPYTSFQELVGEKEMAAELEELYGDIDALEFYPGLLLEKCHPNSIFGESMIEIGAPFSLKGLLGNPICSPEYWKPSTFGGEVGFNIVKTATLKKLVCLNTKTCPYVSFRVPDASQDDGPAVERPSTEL
Chain of Cytochrome P450 2C19 (P33261 whole entry): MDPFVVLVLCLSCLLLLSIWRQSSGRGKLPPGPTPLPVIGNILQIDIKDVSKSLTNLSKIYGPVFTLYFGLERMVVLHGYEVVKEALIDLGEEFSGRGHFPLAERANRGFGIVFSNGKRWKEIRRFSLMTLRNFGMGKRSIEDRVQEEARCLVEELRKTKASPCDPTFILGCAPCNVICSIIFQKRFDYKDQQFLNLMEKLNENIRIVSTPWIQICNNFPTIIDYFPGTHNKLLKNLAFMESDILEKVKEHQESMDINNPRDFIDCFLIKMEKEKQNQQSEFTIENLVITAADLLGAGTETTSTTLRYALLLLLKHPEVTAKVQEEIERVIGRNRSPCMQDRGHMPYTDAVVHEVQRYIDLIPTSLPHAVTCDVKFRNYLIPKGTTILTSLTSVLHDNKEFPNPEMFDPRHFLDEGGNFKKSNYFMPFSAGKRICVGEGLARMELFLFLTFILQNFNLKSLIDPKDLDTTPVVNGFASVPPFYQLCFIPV
Chain of CYP2C9 (P11712 whole entry): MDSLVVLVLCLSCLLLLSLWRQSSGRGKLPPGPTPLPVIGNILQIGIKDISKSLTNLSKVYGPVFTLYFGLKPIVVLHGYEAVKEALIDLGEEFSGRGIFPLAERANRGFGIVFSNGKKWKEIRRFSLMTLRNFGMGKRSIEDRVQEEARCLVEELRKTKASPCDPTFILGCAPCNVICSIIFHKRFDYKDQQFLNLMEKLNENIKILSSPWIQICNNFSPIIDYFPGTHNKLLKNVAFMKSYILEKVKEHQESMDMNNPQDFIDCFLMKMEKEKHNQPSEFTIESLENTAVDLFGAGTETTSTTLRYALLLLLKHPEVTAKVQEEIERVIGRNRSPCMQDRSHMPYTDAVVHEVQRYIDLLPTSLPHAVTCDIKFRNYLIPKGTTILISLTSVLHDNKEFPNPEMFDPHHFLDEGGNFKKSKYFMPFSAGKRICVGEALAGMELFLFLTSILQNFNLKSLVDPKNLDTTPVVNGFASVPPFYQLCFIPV
Chain of Cytochrome P450 2C9 (P11712 whole entry): as above
Chain of CYP3A4 (P08684 whole entry): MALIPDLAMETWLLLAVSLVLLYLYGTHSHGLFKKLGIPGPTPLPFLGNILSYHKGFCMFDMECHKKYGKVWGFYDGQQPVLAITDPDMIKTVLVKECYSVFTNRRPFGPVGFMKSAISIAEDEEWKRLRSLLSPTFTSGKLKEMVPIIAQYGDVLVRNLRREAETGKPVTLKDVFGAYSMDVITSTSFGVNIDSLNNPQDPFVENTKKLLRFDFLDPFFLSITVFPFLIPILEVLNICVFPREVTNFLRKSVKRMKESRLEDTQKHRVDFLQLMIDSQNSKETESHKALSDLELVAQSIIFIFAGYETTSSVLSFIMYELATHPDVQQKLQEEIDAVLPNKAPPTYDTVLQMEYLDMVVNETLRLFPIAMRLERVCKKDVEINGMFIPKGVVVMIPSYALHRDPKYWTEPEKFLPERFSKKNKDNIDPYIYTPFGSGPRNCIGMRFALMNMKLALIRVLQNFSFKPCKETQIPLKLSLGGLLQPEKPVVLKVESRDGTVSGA
Chain of Cytochrome P450 3A4 (P08684 whole entry, canonical isoform): as the sequence (P08684 whole entry) above

Row | SMILES | inhibition (INH) [1] | inhibition (INH) [2] | inhibition at 20 min, 10 µM [3] | remaining at 1 h, 1 µM [4] | remaining at 1 h, 1 µM [5] | remaining at 1 h, 1 µM [6] | bioavailability [7] | IC50 [8] | inhibition (INH) [9] | IC50 [10] | half-life [11] | clearance [12] | fraction unbound at 10 µM [13] | inhibition (INH) [14] | inhibition at 20 min, 10 µM [15] | IC50 [16] | Tmax [17] | half-life [18]
1 | CC1(C)Oc2cc(C#Cc3cc(Cl)ccc3F)ccc2-c2[nH]c(-c3c(F)cccc3Cl)nc21 | Not Active | Not Active | 33.3% | 76% | 73% | 44% | 85% | 60 nM | Not Active | 9880 nM | 6.77 h | 11.1 mL/min/kg | < 0.005 | Not Active | 31% | 36.3 nM | 4 h | 5.5 h
2 | CC1(C)Oc2cc(-c3cccc(OC(F)(F)F)c3)ccc2-c2[nH]c(-c3c(F)cccc3Cl)nc21 | Not Active | Not Active | 45.4% | 84% | 80% | 83% | 33% | 6750 nM | Not Active | > 10000 nM | 11.2 h | 3.63 mL/min/kg | < 0.005 | Not Active | 8.4% | 56.9 nM | 4 h | 9.87 h

— ChEMBL document CHEMBL4028818, “Tricyclic 4,4-dimethyl-3,4-dihydrochromeno[3,4-d]imidazole derivatives as microsomal prostaglandin E2 synthase-1 (mPGES-1) inhibitors: SAR and in vivo efficacy in hyperalgesia pain model” (Bioorg Med Chem Lett, 2017)
